Results on 24 compounds are retold here after ChEMBL document CHEMBL4431338, “Design, synthesis and biological evaluation of novel hamamelitannin analogues as potentiators for vancomycin in the treatment of biofilm related Staphylococcus aureus infections” (Bioorg Med Chem, 2016).

In data set [1] the test system is Staphylococcus aureus. Put plainly: Potentiation of vancomycin-mediated reduction in CFU per biofilm of Staphylococcus aureus Mu50 after 24 hrs. It counts as functional, organism-based. The settings on record: Mu50, 24 h.
The test system of data set [2] is Staphylococcus aureus. In words: Potentiation of vancomycin-mediated reduction in CFU per biofilm of Staphylococcus aureus Mu50 preincubated for 20 hrs followed by vancomycin addition measured after 24 hrs. It counts as functional, organism-based. The gist of the method:
(§1)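 Inoculum: overnight MH culture resuspended in 2× MH at OD590 0.2. Analogue present during 4 h adhesion at 37 °C, then after a saline wash for 20 h more at 37 °C. Biofilms then rinsed and exposed to vancomycin (20 μg/ml) alone in saline for 24 h at 37 °C. Line 5 uses analogue at 100 μM; line 4 uses lower concentrations, with EC50 as the level doubling vancomycin killing. CFU/biofilm counted by plating after vortex/sonication, as % reduction vs untreated control. n ≥ 9.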

Data set [3] concerns Staphylococcus aureus. In words: Potentiation of vancomycin-mediated reduction in CFU per biofilm of Staphylococcus aureus Mu50 preincubated with compound at 100 uM for 20 hrs followed by vancomycin addition measured after 24 hrs (reference value: 30 +/- 14%). It counts as functional. Also noted: scale not given: the % may be the effect or the level left. The gist of the method: as §1

The test system of data set [4] is Staphylococcus aureus. Put plainly: Potentiation of vancomycin-mediated reduction in CFU per biofilm of Staphylococcus aureus Mu50 at 100 uM after 24 hrs (reference value: 30 +/- 14%). It counts as functional. The arrangement: scale not given: the % may be the effect or the level left.
The test system of data set [5] is Staphylococcus aureus. Put plainly: Growth inhibition of Staphylococcus aureus Mu50 after 20 hrs by broth microdilution method. It is filed as organism-based. The settings on record: in vitro. Summed up: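 S. aureus Mu50 grown in Mueller–Hinton broth at 37 °C, aerobic; MICs determined in triplicate in flat-bottom 96-well microtiter plates following an earlier published method.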

Molecules are shown by their SMILES. pEC50: −log10 of the molar value.

What is called pEC50 is the EC50 on a negative log10 scale, so that one unit is a factor of ten. With `O=C(NC[C@]1(O)CO[C@H](CNC(=O)c2ccccc2Cl)[C@H]1O)c1ccccc1`, the pEC50 in the data set on Staphylococcus aureus [1] and in the data set on Staphylococcus aureus [2] was 6.41 in each case.
With `O=C(NC[C@]1(O)CO[C@H](CNS(=O)(=O)C(F)(F)F)[C@H]1O)c1ccccc1`, the Activity is 71% in the data set on Staphylococcus aureus [3] and 57% with Staphylococcus aureus [4]. The compound also registered an MIC with Staphylococcus aureus [5] greater than 500 µM.
Regarding `O=C(NC[C@@H]1OC[C@@](O)(CNC(=O)c2ccccc2)[C@@H]1O)c1ccccc1`, the Activity in the data set on Staphylococcus aureus [3] amounted to 48%; with Staphylococcus aureus [4], 44%. Moreover, the MIC against Staphylococcus aureus [5] was greater than 500 µM. Besides, the pEC50 in the data set with Staphylococcus aureus [1] was less than 3.60; in the data set on Staphylococcus aureus [2], 3.65.
With `O=C(NC[C@]1(O)CO[C@H](CNS(=O)(=O)c2ccc(-c3ccccc3)cc2)[C@H]1O)c1ccccc1`, the values for the Activity in the data set with Staphylococcus aureus [3] and in the data set on Staphylococcus aureus [4] were 84% and 83%, respectively. In the data set on Staphylococcus aureus [5], the MIC is greater than 500 µM.
As to `O=C(NC[C@]1(O)CO[C@H](Cn2cc(-c3ccccc3)nn2)[C@H]1O)c1ccccc1`, the Activity with Staphylococcus aureus [3] is on record as 46%; in the data set with Staphylococcus aureus [4] it was 66%. This compound displayed an MIC in the data set with Staphylococcus aureus [5] greater than 500 µM.
`O=C(NC[C@]1(O)CO[C@H](CNC(=S)Nc2ccccc2)[C@H]1O)c1ccccc1`: the Activity in the data set on Staphylococcus aureus [3] came out at 80%; in the data set on Staphylococcus aureus [4], 73%. The MIC against Staphylococcus aureus [5] is greater than 500 µM.
`O=C(NC[C@H]1OC[C@@](O)(CNC(=O)c2ccccc2)[C@@H]1O)c1ccccc1`: the Activity in the data set with Staphylococcus aureus [3] was found to be 66%; in the data set with Staphylococcus aureus [4], 65%. The MIC against Staphylococcus aureus [5] was greater than 500 µM. Moreover, the negative logarithm of the EC50 (pEC50) with Staphylococcus aureus [1] was 3.91; with Staphylococcus aureus [2] it was 4.01.
For the compound `CS(=O)(=O)NC[C@H]1OC[C@@](O)(CNC(=O)c2ccccc2)[C@@H]1O`, the Activity turned out to be 69% with Staphylococcus aureus [3] and 62% in the data set with Staphylococcus aureus [4]. The compound also displayed an MIC in the data set on Staphylococcus aureus [5] greater than 500 µM.
As to `O=C(NC[C@]1(O)CO[C@H](CNC(=O)c2ccccc2OC(F)(F)F)[C@H]1O)c1ccccc1`, the Activity turned out to be 78% in the data set on Staphylococcus aureus [3] and 69% with Staphylococcus aureus [4]. Further, the MIC with Staphylococcus aureus [5] was greater than 500 µM. Further, the pEC50 in the data set on Staphylococcus aureus [1] was 4.25; in the data set with Staphylococcus aureus [2], 4.58.
Take `O=C(NC[C@]1(O)CO[C@H](CNCc2ccccc2)[C@H]1O)c1ccccc1`: the Activity in the data set with Staphylococcus aureus [3] is 81%; in the data set on Staphylococcus aureus [4] it was 78%. Moreover, the MIC in the data set with Staphylococcus aureus [5] was greater than 500 µM. The figures for the pEC50 with Staphylococcus aureus [1] and in the data set with Staphylococcus aureus [2] were 4.35 and 4.39, respectively.
In the same order, the values of `CN(C[C@H]1OC[C@@](O)(CNC(=O)c2ccccc2)[C@@H]1O)C(=O)c1ccccc1` are 94%, 90%, greater than 500 µM, 4.61 and 5.07.
In the same order, the values of `O=C(NC[C@]1(O)CO[C@H](CNC(=O)c2ccccc2OC(F)F)[C@H]1O)c1ccccc1` are 81%, 78%, greater than 500 µM, 4.59 and 4.51.
Regarding `O=C(NC[C@]1(O)CO[C@H](CNC(=O)c2ccccc2I)[C@H]1O)c1ccccc1`, the figures for the Activity with Staphylococcus aureus [3] and in the data set with Staphylococcus aureus [4] were 96% and 84%, respectively. The same compound yielded an MIC in the data set on Staphylococcus aureus [5] greater than 500 µM. The pEC50 in the data set on Staphylococcus aureus [1] is 4.69; with Staphylococcus aureus [2], 5.72.
For the compound `CC(C)S(=O)(=O)NC[C@H]1OC[C@@](O)(CNC(=O)c2ccccc2)[C@@H]1O`, the Activity is 72% with Staphylococcus aureus [3] and 67% with Staphylococcus aureus [4]. Also, the MIC in the data set on Staphylococcus aureus [5] was greater than 500 µM.
In the same order, the values of `Cc1ccc(S(=O)(=O)NC[C@H]2OC[C@@](O)(CNC(=O)c3ccccc3)[C@@H]2O)cc1` are 83%, 74% and greater than 500 µM.
With `O=C(NC[C@]1(O)CO[C@H](CN2Cc3ccccc3C2=O)[C@H]1O)c1ccccc1`, the results for the Activity in the data set on Staphylococcus aureus [3] and in the data set with Staphylococcus aureus [4] were 75% and 70%, respectively. For the same compound, the MIC against Staphylococcus aureus [5] was greater than 500 µM. The pEC50 was 4.22 in the data set on Staphylococcus aureus [1] and 4.24 with Staphylococcus aureus [2].
For `CCS(=O)(=O)NC[C@H]1OC[C@@](O)(CNC(=O)c2ccccc2)[C@@H]1O`, the Activity is given as 49% in the data set with Staphylococcus aureus [3] and 47% in the data set on Staphylococcus aureus [4]. The compound also showed an MIC against Staphylococcus aureus [5] greater than 500 µM.
In the case of `O=C(NC[C@]1(O)CO[C@H](Cn2nncc2-c2ccccc2)[C@H]1O)c1ccccc1`, the Activity came to 53% in the data set with Staphylococcus aureus [3] and 26% with Staphylococcus aureus [4]. For the same compound, the MIC with Staphylococcus aureus [5] was greater than 500 µM.
In the same order, the values of `O=C(NC[C@]1(O)CO[C@H](CNS(=O)(=O)c2ccccc2)[C@H]1O)c1ccccc1` are 78%, 69% and greater than 500 µM.
The matching figures for `O=C(NC[C@H]1OC[C@@](O)(CNC(=O)c2ccccc2)[C@@H]1O)Nc1ccccc1`: 76%, 81% and greater than 500 µM.
Regarding `O=C(NC[C@]1(O)CO[C@H](CNS(=O)(=O)c2ccccc2Cl)[C@H]1O)c1ccccc1`, the results for the Activity with Staphylococcus aureus [3] and in the data set on Staphylococcus aureus [4] were 65% and 73%, respectively. In the data set with Staphylococcus aureus [5], this compound returned an MIC greater than 500 µM.
Consider `O=C(NC[C@]1(O)CO[C@H](CNS(=O)(=O)c2ccc(Cl)cc2)[C@H]1O)c1ccccc1`, for which the Activity with Staphylococcus aureus [3] came to 86%; with Staphylococcus aureus [4], 85%. Further, the MIC against Staphylococcus aureus [5] was greater than 500 µM. For the same compound, the negative logarithm of the EC50 (pEC50) in the data set on Staphylococcus aureus [1] is 4.56; in the data set with Staphylococcus aureus [2] it was 4.63.
The matching figures for `O=C(NC[C@]1(O)CO[C@H](CNC(=O)c2ccccc2Br)[C@H]1O)c1ccccc1`: 96%, 82%, greater than 500 µM, 4.71 and 5.01.
The matching figures for `O=C(OC[C@H]1OC(O)[C@@](O)(COC(=O)c2cc(O)c(O)c(O)c2)[C@@H]1O)c1cc(O)c(O)c(O)c1` (stereo partly drawn) [HAMAMELITANNIN]: 57%, 57%, greater than 500 µM, 3.78 and 3.84.
